Measurements: ChEMBL document CHEMBL4373657, “Derivatives of a new heterocyclic system - pyrano[3,4-c][1,2,4]triazolo[4,3-a]pyridines: synthesis, docking analysis and neurotropic activity” (Medchemcomm, 2019)
Active and inactive are the calls of the source. No cut-off for these calls is given here.

Columns and labels:
Mus musculus [1] = assay: Anticonvulsant activity in mouse assessed as proportion of animals displaying reduction in PTZ-induced clonic seizures at 50 mg/kg, ip administered 45 mins before PTZ stimulation relative to control; format: functional; parameters: scale not given: the % may be the effect or the level left
In short: (§1)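 Outbred mice (18–22 g), 8 per dose. Compounds given i.p. at 10–100 mg kg–1 as a carboxymethylcellulose/Tween-80 suspension, 45 min before s.c. pentylenetetrazole 90 mg kg–1; controls received emulsifier. Endpoint was prevention of clonic seizures. ED50 was derived by Litchfield–Wilcoxon probit analysis.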

[2] = Neurotoxicity in ip dosed mouse assessed as myorelaxation measured for 2 mins by rotarod test; format: toxicity, organism-based; settings: in vivo
In short: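 Mice were placed on a corrugated rubber-coated metal rod rotating at 5 rpm, and the number staying on for 2 min was counted. TD50 was derived by Litchfield–Wilcoxon probit analysis.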

Mus musculus [3] = assay: Anticonvulsant activity in mouse assessed as reduction in PTZ-induced clonic seizures at 25 mg/kg, ip administered 45 mins before PTZ stimulation; format: functional, organism-based; in short: as §1
Mus musculus [4] = assay: Antianxiety activity in mouse assessed as increase in time spent in open arms at 50 mg/kg, ip measured for 5 mins by elevated plus maze test; format: functional
[5] = Neurotoxicity in mouse assessed as motor coordination at 50 to 100 mg/kg, ip by rotarod test; format: toxicity, organism-based; settings: in vivo
In short: (§2)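 Mice dosed i.p. at 50–100 mg kg–1; reference drugs given at effective anticonvulsant doses. Mice were placed on a corrugated rubber-coated metal rod rotating at 5 rpm, and the number staying on for 2 min was counted. TD50 was derived by Litchfield–Wilcoxon probit analysis.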

[6] = Neurotoxicity in mouse assessed as myorelaxation at 50 to 100 mg/kg, ip measured for 2 mins by rotarod test; format: toxicity, organism-based; settings: in vivo; in short: as §2
Mus musculus [7] = assay: Anticonvulsant activity in mouse assessed as MES-induced […] seizures at 10 to 100 mg/kg, ip administered 45 mins before electrical stimulation; format: functional, organism-based
[8] = Protection index, ratio of TD50 for neurotoxicity in ip dosed mouse to ED50 for anticonvulsant activity in ip dosed mouse; format: toxicity, organism-based; settings: in vivo, read-out: Ratio TD50/ED50
Mus musculus [9] = assay: Antidepressant activity in mouse assessed as latent period of first immobilization at 50 mg/kg, ip measured for 6 mins by forced swimming test (reference value: 92 secs); format: functional
In short: (§3)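 Each mouse swam in a glass container (22 cm high, 14 cm diameter) one-third filled with water, under natural light. Over 6 min, latency to first immobilization, total immobilization time and total active swimming time were recorded.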

[10] = Neurotoxicity in ip dosed mouse assessed as maximum tolerated dose by rotarod test; format: toxicity, organism-based; settings: in vivo
In short: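 Mice given compounds i.p. at […] to 1800 mg/kg to establish the maximal tolerated dose.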

Mus musculus [11] = assay: Antianxiety activity in mouse assessed as time spent in closed arms at 50 mg/kg, ip measured for 5 mins by elevated plus maze test (reference value: 278.2 secs); format: functional
Rattus norvegicus [12] = assay: Antianxiety activity in Wistar rat assessed as increase in number of sniffing cell examinations at 50 mg/kg, ip measured for 5 mins by open field test; format: functional, organism-based
In short: (§4)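 Male Wistar rats (120–140 g), n = 8 per compound, control and reference. Single i.p. dose of 50 mg kg–1 as a suspension in methylcarboxycellulose with Tween-80; controls received emulsifier. Daytime, natural light. Over 5 min, horizontal movements, rearings (vertical movements) and cell sniffings were counted.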

Mus musculus [13] = assay: Anticonvulsant activity in ip dosed mouse assessed as reduction in PTZ-induced clonic seizures administered 45 mins before PTZ stimulation; format: functional; in short: as §1
Mus musculus [14] = assay: Sedative activity in mouse assessed as time spent in center at 50 mg/kg, ip measured for 5 mins by elevated plus maze test (reference value: 21.8 secs); format: functional
Mus musculus [15] = assay: Antianxiety activity in mouse assessed as decrease in number of entries into closed arms at 50 mg/kg, ip measured for 5 mins by elevated plus maze test; format: functional, organism-based
Mus musculus [16] = assay: Antidepressant activity in mouse assessed as total time of immobilization at 50 mg/kg, ip measured for 6 mins by forced swimming test (reference value: 81 secs); format: functional; in short: as §3
Rattus norvegicus [17] = assay: Antianxiety activity in Wistar rat assessed as vertical movement of animals at 50 mg/kg, ip measured for 5 mins by open field test; format: functional, organism-based; in short: as §4
Rattus norvegicus [18] = assay: Antianxiety activity in Wistar rat assessed as horizontal movement of animals at 50 mg/kg, ip measured for 5 mins by open field test; format: functional, organism-based; in short: as §4
Mus musculus [19] = assay: Antidepressant activity in mouse assessed as total time of active swimming at 50 mg/kg, ip measured for 6 mins by forced swimming test (reference value: 282 secs); format: functional; in short: as §3
Mus musculus [20] = assay: Anticonvulsant activity in mouse assessed as MES-induced tonic seizures at 10 to 100 mg/kg, ip administered 45 mins before electrical stimulation; format: functional, organism-based
In short: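 Mice, 8 per dose. Compounds given i.p. at 10, 25, 50, 75 or 100 mg kg–1 in carboxymethylcellulose/Tween-80 suspension, 45 min before maximal electroshock (50 mA, 0.2 s, 50 imp s–1); controls received emulsifier. Endpoint was prevention of the tonic-extensor phase.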

Mus musculus [21] = assay: Antidepressant activity in mouse assessed as latent period of first immobilization at 5 mg/kg, ip measured for 6 mins by forced swimming test (reference value: 92 secs); format: functional; in short: as §3
Mus musculus [22] = assay: Antidepressant activity in mouse assessed as total time of immobilization at 5 mg/kg, ip measured for 6 mins by forced swimming test (reference value: 81 secs); format: functional; in short: as §3
Mus musculus [23] = assay: Antidepressant activity in mouse assessed as total time of active swimming at 5 mg/kg, ip measured for 6 mins by forced swimming test (reference value: 282 secs); format: functional; in short: as §3
[24] = Neurotoxicity in mouse assessed as myorelaxation at 100 to 200 mg/kg, ip measured for 2 mins by rotarod test; format: toxicity, organism-based; settings: in vivo
In short: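 Mice placed on a rubber-coated metal rod rotating at 5 rpm, dosed i.p. Count of animals able to stay on the rod for 2 min. TD50 derived by Litchfield–Wilcoxon probit analysis. Reference drugs given at effective anticonvulsant doses.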

Mus musculus [25] = assay: Anticonvulsant activity in mouse assessed as proportion of animals displaying reduction in PTZ-induced clonic seizures at 200 mg/kg, ip administered 45 mins before PTZ stimulation relative to control; format: functional; parameters: scale not given: the % may be the effect or the level left
Mus musculus [26] = assay: Antianxiety activity in mouse assessed as increase in time spent in open arms at 2 mg/kg, ip measured for 5 mins by elevated plus maze test; format: functional
In short: (§5)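 Mice placed at the junction of a raised cruciform maze (two open, two closed opposed arms) facing an open arm. Entries into and time spent in each arm and the centre recorded for 5 min by video tracking and an observer. Compound given i.p. beforehand; controls given emulsifier; P ≤ 0.05.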

Mus musculus [27] = assay: Antianxiety activity in mouse assessed as time spent in closed arms at 2 mg/kg, ip measured for 5 mins by elevated plus maze test (reference value: 278.2 secs); format: functional; in short: as §5
Mus musculus [28] = assay: Antidepressant activity in mouse assessed as total time of active swimming at 2 mg/kg, ip measured for 6 mins by forced swimming test (reference value: 282 secs); format: functional
In short: (§6)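 Mice swum in a glass cylinder (height 22 cm, diameter 14 cm) one-third filled with water, under natural light. Latency to first immobility, total immobility and total active swimming recorded over 6 min after i.p. dosing; controls given emulsifier.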

Mus musculus [29] = assay: Antidepressant activity in mouse assessed as total time of immobilization at 2 mg/kg, ip measured for 6 mins by forced swimming test (reference value: 81 secs); format: functional; in short: as §6
Mus musculus [30] = assay: Antidepressant activity in mouse assessed as latent period of first immobilization at 2 mg/kg, ip measured for 6 mins by forced swimming test (reference value: 92 secs); format: functional; in short: as §6
Rattus norvegicus [31] = assay: Antianxiety activity in Wistar rat assessed as increase in number of sniffing cell examinations at 2 mg/kg, ip measured for 5 mins by open field test; format: functional, organism-based
In short: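 Male Wistar rats (120–140 g), 8 per group, dosed i.p. as suspension in carboxymethylcellulose with Tween-80; controls given emulsifier. Horizontal movements, rearings and sniffing of cells counted over 5 min in daylight with natural light.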

Mus musculus [32] = assay: Sedative activity in mouse assessed as time spent in center at 2 mg/kg, ip measured for 5 mins by elevated plus maze test (reference value: 21.8 secs); format: functional; in short: as §5

Compound | Activity (Mus musculus [1]) | TD50 at 2 min [2] | anticonvulsant activity (active/inactive) (Mus musculus [3]) | Time (Mus musculus [4]) | Activity [5] | Activity [6] | Activity (Mus musculus [7]) | selectivity ratio [8] | Time (Mus musculus [9]) | MTD [10] | Time (Mus musculus [11]) | Activity (Rattus norvegicus [12]) | ED50 (Mus musculus [13]) | Time (Mus musculus [14]) | inhibition (Mus musculus [15]) | Time (Mus musculus [16]) | Activity (Rattus norvegicus [17]) | Activity (Rattus norvegicus [18]) | Time (Mus musculus [19]) | Activity (Mus musculus [20]) | further results
CC1(C)Cc2c(C#N)c(Nc3ccccc3)n3c(SCCCc4ccccc4)nnc3c2CO1 | 60% | 560 mg/kg | Active | 10 s | Non-Toxic | Non-Toxic | inactive | 24 | 139 s | 1250 mg/kg | 223 s | Active | 23 mg/kg | 67 s | Active | 115 s | inactive | inactive | 245 s | inactive | –
Cc1ccc(Nc2c(C#N)c3c(c4nnc(SCC(=O)N(c5ccccc5)c5ccccc5)n24)COC(C)(C)C3)cc1 | 60% | 610 mg/kg | Active | 6.2 s | Non-Toxic | Non-Toxic | inactive | 13.5 | – | 1750 mg/kg | 242 s | Active | 45 mg/kg | 58 s | – | – | inactive | inactive | – | inactive | Time (Mus musculus [21]): 129 s; Time (Mus musculus [22]): 106 s; Time (Mus musculus [23]): 254 s
CC1(C)Cc2c(C#N)c(Nc3ccccc3)n3c(SCC(=O)c4cccc([N+](=O)[O-])c4)nnc3c2CO1 | 60% | 490 mg/kg | Active | 8 s | Non-Toxic | Non-Toxic | inactive | 13.6 | 147 s | 1000 mg/kg | 241 s | Active | 36 mg/kg | 51 s | Active | 84 s | inactive | inactive | 276 s | inactive | –
CCC1(C)CC(=O)NC1=O (stereo not given) [ETHOSUXIMIDE] | – | – | – | – | – | – | inactive | – | – | 1000 mg/kg | – | – | – | – | – | – | – | – | – | inactive | Activity [24]: Non-Toxic; Activity (Mus musculus [25]): 60%
CN1C(=O)CN=C(c2ccccc2)c2cc(Cl)ccc21 [DIAZEPAM] | – | – | – | – | – | – | inactive | – | – | 200 mg/kg | – | – | 0.5 mg/kg | – | – | – | – | – | – | inactive | Time (Mus musculus [26]): 57 s; Time (Mus musculus [27]): 257.5 s; Time (Mus musculus [28]): 336 s; Time (Mus musculus [29]): 24 s; Time (Mus musculus [30]): 174 s; Activity (Rattus norvegicus [31]): Active; Time (Mus musculus [32]): 42.5 s
